pIC50: −log10 of the molar value.
Legend:
[1] = molecular target: T1, 5-hydroxytryptamine receptor 1A (Rattus norvegicus, UniProt P19327); assay: Inhibitory activity against 5-hydroxytryptamine 1A receptor in rats, using [3H]8-OH-DPAT as radioligand
T1 sequence (P19327 whole entry): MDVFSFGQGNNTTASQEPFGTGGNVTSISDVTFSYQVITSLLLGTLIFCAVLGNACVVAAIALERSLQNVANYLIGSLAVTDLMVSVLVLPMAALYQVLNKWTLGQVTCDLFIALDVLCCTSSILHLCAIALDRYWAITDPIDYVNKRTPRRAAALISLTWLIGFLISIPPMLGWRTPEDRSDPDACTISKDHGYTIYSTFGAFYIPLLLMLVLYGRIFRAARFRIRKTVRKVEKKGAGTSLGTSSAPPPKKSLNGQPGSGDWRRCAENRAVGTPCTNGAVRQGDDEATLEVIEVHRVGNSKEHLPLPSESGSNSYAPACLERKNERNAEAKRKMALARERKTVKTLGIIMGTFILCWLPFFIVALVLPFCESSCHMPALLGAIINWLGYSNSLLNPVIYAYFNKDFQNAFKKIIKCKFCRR
How it was run: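 Rat whole-brain membranes (minus brainstem and cerebellum) in 50 mM Tris pH 8.0 with 120 mM NaCl, 4 mM CaCl2, 4 mM MgCl2 and 10 μM pargyline. Rapid filtration, then scintillation counting. Nonspecific binding defined with 10 μM 5-HT. IC50 by semi-log plot and linear regression.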

D(2) dopamine receptor = D(2) dopamine receptor (Rattus norvegicus, UniProt P61169); assay: Inhibitory activity against Dopamine receptor D2 in rats using [3H]spiperone as radioligand
How it was run: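 Rat striatal membranes in 50 mM potassium phosphate buffer pH 7.4 were incubated with 0.5 nM [3H]spiperone for 10 min at 37 °C. Specific binding was defined with 10 μM 6,7-ADTN.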

Rattus norvegicus [2] = assay: Effect evaluated in vivo on 5-HTP accumulation in limbic system at a dose 3.1 umol/kg (p.o.); format: functional
How it was run: (§1)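 Oral dosing in male Sprague-Dawley rats (200–300 g) pretreated with reserpine 5 mg/kg sc 18 h before. After decarboxylase inhibition with NSD 1015, brain 5-HTP or dopa accumulation (HPLC-electrochemical detection) indexed 5-HT synthesis, DA synthesis (limbic) or NE synthesis (hemispheres, mainly cortex).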

Rattus norvegicus [3] = assay: Effect evaluated in vivo on 5-HTP accumulation in limbic system at a dose 3.1 umol/kg (s.c.); format: functional
How it was run: (§2)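 Male Sprague-Dawley rats (200–300 g) were pretreated with reserpine 5 mg/kg sc 18 h before. Test compound was given sc at 5 mL/kg in neutral solution. 5-HT synthesis rate was indexed by […] 5-HTP accumulation after decarboxylase inhibition with NSD 1015, measured by HPLC-electrochemical detection. Dose-response used 4–6 dose levels, n = 4.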

Rattus norvegicus [4] = assay: Effect evaluated in vivo on 5-HTP accumulation in limbic system at a dose 50 umol/kg (p.o.); format: functional; how it was run: as §1
Rattus norvegicus [5] = assay: Effect evaluated in vivo on 5-HTP accumulation in limbic system at a dose 50 umol/kg (s.c.); format: functional; how it was run: as §2
Rattus norvegicus [6] = assay: Effect evaluated in vivo on 5-HTP accumulation in NE-rich hemispheres at a 0.20 dose uM/kg(sc); format: functional
How it was run: (§3)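 Male Sprague-Dawley rats (200–300 g) were pretreated with reserpine 5 mg/kg sc 18 h beforehand. Test drug was given at neutral pH, 5 mL/kg. Aromatic amino acid decarboxylase was blocked with NSD 1015. 5-HTP in the dissected brain region was assayed by HPLC with electrochemical detection.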

Rattus norvegicus [7] = assay: Effect evaluated in vivo on 5-HTP accumulation in NE-rich hemispheres at a 0.80 dose uM/kg(sc); format: functional; how it was run: as §3
Rattus norvegicus [8] = assay: Effect evaluated in vivo on 5-HTP accumulation in corpus striatum at a dose 12.5 umol/kg (p.o.); format: functional; how it was run: as §3
Rattus norvegicus [9] = assay: Effect evaluated in vivo on 5-HTP accumulation in corpus striatum at a dose 3.1 umol/kg (p.o.); format: functional; how it was run: as §3
Rattus norvegicus [10] = assay: Effect evaluated in vivo on 5-HTP accumulation in corpus striatum at a dose 3.1 umol/kg (s.c.); format: functional; how it was run: as §3
Rattus norvegicus [11] = assay: Effect evaluated in vivo on 5-HTP accumulation in corpus striatum at a dose 50 umol/kg (p.o.); format: functional; how it was run: as §3
Rattus norvegicus [12] = assay: Effect evaluated in vivo on 5-HTP accumulation in corpus striatum after perioral administration; format: functional; how it was run: as §3
Rattus norvegicus [13] = assay: Effect evaluated in vivo on 5-HTP accumulation in limbic system after perioral administration; format: functional; how it was run: as §3
Rattus norvegicus [14] = assay: Effect evaluated in vivo on 5-HTP accumulation in limbic system after subcutaneous administration; format: functional; conditions: sc; how it was run: as §3
Rattus norvegicus [15] = assay: Effect evaluated in vivo on 5-HTP accumulation in corpus striatum at a dose 50 umol/kg (s.c.); format: functional; how it was run: as §3
Rattus norvegicus [16] = assay: Effect evaluated in vivo on 5-HTP accumulation in limbic system at a dose 0.20 umol/kg (s.c.); format: functional; how it was run: as §3
Rattus norvegicus [17] = assay: Effect evaluated in vivo on 5-HTP accumulation in limbic system at a dose 0.80 umol/kg (p.o.); format: functional; how it was run: as §1
Rattus norvegicus [18] = assay: Effect evaluated in vivo on 5-HTP accumulation in limbic system at a dose 0.80 umol/kg (s.c.); format: functional; how it was run: as §2
Rattus norvegicus [19] = assay: Effect evaluated in vivo on 5-HTP accumulation in limbic system at a dose 12.5 umol/kg (p.o.); format: functional; how it was run: as §1
Rattus norvegicus [20] = assay: Effect evaluated in vivo on 5-HTP accumulation in NE-rich hemispheres after perioral administration; format: functional; how it was run: as §3
Rattus norvegicus [21] = assay: Effect evaluated in vivo on 5-HTP accumulation in NE-rich hemispheres after subcutaneous administration; format: functional; conditions: sc; how it was run: as §3
Rattus norvegicus [22] = assay: Effect evaluated in vivo on 5-HTP accumulation in NE-rich hemispheres at a 3.1 dose uM/kg(sc); format: functional; how it was run: as §3
Rattus norvegicus [23] = assay: Effect evaluated in vivo on 5-HTP accumulation in NE-rich hemispheres at a 50 dose uM/kg(sc); format: functional; how it was run: as §3
Rattus norvegicus [24] = assay: Effect evaluated in vivo on 5-HTP accumulation in corpus striatum after subcutaneous administration; format: functional; conditions: sc; how it was run: as §3
Rattus norvegicus [25] = assay: Effect evaluated in vivo on 5-HTP accumulation in corpus striatum at a dose 0.20 umol/kg (s.c.); format: functional; how it was run: as §3
Rattus norvegicus [26] = assay: Effect evaluated in vivo on 5-HTP accumulation in corpus striatum at a dose 0.80 umol/kg (p.o.); format: functional; how it was run: as §3
Rattus norvegicus [27] = assay: Effect evaluated in vivo on 5-HTP accumulation in corpus striatum at a dose 0.80 umol/kg (s.c.); format: functional; how it was run: as §3
Rattus norvegicus [28] = assay: The compound was tested in vivo for locomotor activity in rats at 50 umol/kg after perioral administration; format: functional
How it was run: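 Reserpine-pretreated rats (5 mg/kg sc, 18 h before) received test compound orally. Photocell motility counts were accumulated over 30 min, and gross behaviour, including 5-HT syndrome, was observed.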

Rattus norvegicus [29] = assay: The compound was tested in vivo for locomotor activity in rats at 50 umol/kg after subcutaneous administration; format: functional
How it was run: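 Male Sprague-Dawley rats received reserpine 5 mg/kg sc in the neck 18 h before testing. Test compound was given sc in the neck (n = 4). Rats were placed singly in photocell motility meters immediately after dosing, and counts were accumulated over 30 min (tests 9 a.m.–1 p.m.). Gross behaviour, including 5-HT syndrome, was observed throughout.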

D(2) dopamine receptor, sequence (P61169 whole entry): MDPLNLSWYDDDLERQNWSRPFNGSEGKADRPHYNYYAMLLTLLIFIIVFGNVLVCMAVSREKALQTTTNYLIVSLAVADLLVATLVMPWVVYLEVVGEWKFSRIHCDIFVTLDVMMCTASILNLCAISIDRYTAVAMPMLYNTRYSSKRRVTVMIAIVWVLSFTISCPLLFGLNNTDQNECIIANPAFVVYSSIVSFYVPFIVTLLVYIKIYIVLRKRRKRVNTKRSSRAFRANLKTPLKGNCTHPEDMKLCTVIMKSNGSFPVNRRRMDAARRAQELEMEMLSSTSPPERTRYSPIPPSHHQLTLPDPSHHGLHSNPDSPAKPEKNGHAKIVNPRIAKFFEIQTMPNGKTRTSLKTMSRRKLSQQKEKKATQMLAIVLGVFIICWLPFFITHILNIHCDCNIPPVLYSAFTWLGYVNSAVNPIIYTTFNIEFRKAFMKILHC

CCCN1CCc2c(Br)ccc(OC)c2CC1
pIC50 [1]: 7.55 | pIC50 (D(2) dopamine receptor): 6.17 | Control (Rattus norvegicus [2]): 90% | Control (Rattus norvegicus [3]): 69% | Control (Rattus norvegicus [4]): 48% | Control (Rattus norvegicus [5]): 48% | Control (Rattus norvegicus [6]): 102% | Control (Rattus norvegicus [7]): 111% | Control (Rattus norvegicus [8]): 77% | Control (Rattus norvegicus [9]): 96% | Control (Rattus norvegicus [10]): 71% | Control (Rattus norvegicus [11]): 50% | ED50 (Rattus norvegicus [12]): 14 µmol/kg | ED50 (Rattus norvegicus [13]): 13 µmol/kg | ED50 (Rattus norvegicus [14]): 2.7 µmol/kg | Control (Rattus norvegicus [15]): 50% | Control (Rattus norvegicus [16]): 108% | Control (Rattus norvegicus [17]): 88% | Control (Rattus norvegicus [18]): 118% | Control (Rattus norvegicus [19]): 76% | ED50 (Rattus norvegicus [20]): 21 µmol/kg | ED50 (Rattus norvegicus [21]): 5 µmol/kg | Control (Rattus norvegicus [22]): 83% | Control (Rattus norvegicus [23]): 43% | ED50 (Rattus norvegicus [24]): 3.2 µmol/kg | Control (Rattus norvegicus [25]): 117% | Control (Rattus norvegicus [26]): 112% | Control (Rattus norvegicus [27]): 130% | Locomotor activity (Rattus norvegicus [28]): 21 | Locomotor activity (Rattus norvegicus [29]): 108
